The species entered for assay [1] is Rattus norvegicus. The experiment in a line: The enzymatic formation of propionaldehyde from compound on inhibition with rat liver microsomes in the presence of an NADPH (treated with phenobarbital (PB)). It is filed as functional. In outline: (§1)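 Liver microsomes (100000g pellet, KCl-washed) from PB-treated or naive rats, equivalent to 500 mg liver per flask. Incubated 30 min at 37 °C with 3 mM compound, pH 7.4 phosphate, NADP+ 2.0 mM, glucose 6-phosphate 2.5 mM, G6PDH, MgCl2, nicotinamide, and 30 mM semicarbazide. Six flasks were pooled, acidified with HClO4, and propiolaldehyde read by head-space GC from 3–5 determinations.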
A general note: Liver microsomes are a subcellular fraction often used to study metabolism.

Assay [2] is filed under the species Rattus norvegicus. The experiment in a line: Blood AcH level of compound was measured in rats which are untreated with phenobarbital (PB). It is filed as functional. Summed up:
(§2)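 Male Sprague–Dawley rats kept 8 days on water (untreated) or 0.1% sodium phenobarbital solution (PB-treated), then fasted overnight. Test agent given at 1.25 mmol/kg ip 2 h before sacrifice, with ethanol at 2.0 g/kg ip 1 h later; saline controls. Cardiac blood was collected into 5 mM sodium azide and frozen, then acetaldehyde was read by head-space GC. Mean ± SE.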

Assay [3] is filed under the species Rattus norvegicus. The experiment in a line: T/C value of compound was measured in rats which are treated with phenobarbital (PB). It counts as functional. In outline: (§3)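 Rats were given water (untreated) or 0.1% sodium phenobarbital drinking solution (PB-treated) for 8 days, then fasted overnight. Agent 1.25 mmol/kg ip, then ethanol 2.0 g/kg ip 1 h later; killed 1 h after ethanol. Blood acetaldehyde by head-space GC. The value is treated/saline-control blood acetaldehyde within the same pretreatment group.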

Assay [4] is filed under the species Rattus norvegicus. The experiment in a line: T/C value of compound was measured in rats which are untreated with phenobarbital (PB). It counts as functional. Summed up:
as §3

For assay [5], the species on record is Rattus norvegicus. The experiment in a line: The enzymatic formation of propionaldehyde from compound on inhibition with rat liver microsomes in the presence of an NADPH (untreated with phenobarbital (PB)). It is filed as functional. In outline: as §1
For assay [6], the species on record is Rattus norvegicus. The experiment in a line: Blood AcH level of compound was measured in rats which are treated with phenobarbital (PB). It counts as functional. In outline:
as §2

Assay [7] has as its target T1, Aldehyde dehydrogenase 1A1 (Rattus norvegicus) (UniProt P51647).
T1 sequence (whole entry): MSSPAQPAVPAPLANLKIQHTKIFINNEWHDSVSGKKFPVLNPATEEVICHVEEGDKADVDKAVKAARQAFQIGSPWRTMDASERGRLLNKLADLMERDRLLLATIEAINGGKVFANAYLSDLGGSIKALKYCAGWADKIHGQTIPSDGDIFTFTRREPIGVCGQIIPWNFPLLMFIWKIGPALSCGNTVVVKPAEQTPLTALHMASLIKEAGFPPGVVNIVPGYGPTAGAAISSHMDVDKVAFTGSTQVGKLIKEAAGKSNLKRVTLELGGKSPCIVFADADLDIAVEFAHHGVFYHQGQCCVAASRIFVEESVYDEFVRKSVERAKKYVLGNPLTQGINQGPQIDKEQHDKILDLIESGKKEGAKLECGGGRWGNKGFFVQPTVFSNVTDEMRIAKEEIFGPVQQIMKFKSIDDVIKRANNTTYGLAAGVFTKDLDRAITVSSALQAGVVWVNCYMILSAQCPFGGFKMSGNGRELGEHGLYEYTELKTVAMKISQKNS
The experiment in a line: Percent inhibition of the enzyme […] was measured in rats which are treated with phenobarbital (PB). Particulars: concentration not given here. In outline:
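Male Sprague–Dawley rats pretreated 8 days with 0.1% sodium phenobarbital in drinking water, then fasted overnight. They received 1.25 mmol/kg ip 2 h before sacrifice and ethanol 2.0 g/kg ip at 1 h. Liver mitochondrial low-Km aldehyde dehydrogenase activity (nmol acetaldehyde oxidized/min/mg protein, Lowry protein) was compared with saline controls as % inhibition.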

The results in this text go back to ChEMBL document CHEMBL1121456, “Metabolic depropargylation and its relationship to aldehyde dehydrogenase inhibition in vivo” (1980).

On to `C#CCNCc1ccccc1` [N-BENZYLPROPARGYLAMINE], for which the Propioaldehyde generated in assay [1] came to 1.16 µmol; in assay [5], 0.2 µmol. In addition, the “Blood AcH” value was found to be 203 µM in assay [2] and 382 µM in assay [6]. Further, the T/C turned out to be 50.3 in assay [3] and 18.3 in assay [4].
As usually defined, the inhibition is the share of the control response that was lost under treatment. A higher inhibition goes with a strong effect. `C#CC(OC)OC` displayed an inhibition in assay [7] of 44%. The Propioaldehyde generated in assay [1] was determined as 0.05 µmol. The “Blood AcH” value amounted to 10.6 µM in assay [2] and 24.1 µM in assay [6]. The T/C is reported as 3.17 in assay [3] and 0.95 in assay [4].
For the compound `C#CCOC(C)(C)C`, the Propioaldehyde generated in assay [1] was determined as 0.22 µmol. In addition, the “Blood AcH” value in assay [2] stood at 19.6 µM; in assay [6], 13.5 µM. In addition, the figures for the T/C in assay [3] and in assay [4] were 1.78 and 1.77, respectively.
Turning to `C#CCN(C)Cc1ccccc1` [PARGYLINE], the figures for the Propioaldehyde generated in assay [1] and in assay [5] were 2.58 µmol and 0.61 µmol, respectively. Further, the “Blood AcH” value in assay [2] came to 224 µM; in assay [6], 247 µM. In addition, the T/C in assay [3] was found to be 32.5; in assay [4], 20.2.
For `C#CCN(CC#C)CC#C`, the Propioaldehyde generated was 3.5 µmol in assay [1] and 0.25 µmol in assay [5]. Moreover, the “Blood AcH” value was 15.4 µM in assay [2] and 144 µM in assay [6]. For the same compound, the T/C in assay [3] was determined as 19; in assay [4] it was 1.4.
In the case of `C#CCOC`, the Propioaldehyde generated in assay [1] turned out to be 0.05 µmol. Moreover, the “Blood AcH” value in assay [2] amounted to 10.6 µM. Besides, the T/C turned out to be 1.1 in assay [3] and 0.95 in assay [4].
